The source of these data is ChEMBL document CHEMBL5500397, “Discovery of CDC42 Inhibitors with a Favorable Pharmacokinetic Profile and Anticancer In Vivo Efficacy” (J Med Chem, 2024).

A short description of data set [1]: Metabolic stability in mouse plasma assessed as half life at 2 uM measured after 0 to 120 mins by LC-MS/MS analysis. Format: ADME, cell-free. To be noted: time 0-120 min; for t1/2: 2 µM.
Data set [2] can be described thus: Metabolic stability in mouse liver microsomes assessed as half life at […] preincubated for 15 mins followed by NADPH cofactor addition and measured after 1 hr by LC-MS/MS analysis. Format: ADME, Microsome. To be noted: dose 4.6 µM, time 75 min. (Microsomes from liver hold many membrane-bound enzymes, among them those of drug oxidation.)
Data set [3] can be described thus: Cmax in male CD-1 mouse at 3 mg/kg, iv measured upto 240 mins by LC/MS/MS analysis. Format: ADME, organism-based. Particulars: in vivo, 4 h.
Data set [4] is described as follows: Tmax in male CD-1 mouse at 3 mg/kg, iv measured upto 240 mins by LC/MS/MS analysis. Format: ADME, organism-based. Particulars: in vivo, 4 h. The method in brief:
(§1)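 Mouse PK after single intravenous injection of 3 mg/kg; n = 3 animals per time point; plasma concentration–time profile used for observed and calculated PK parameters.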

A short description of data set [5]: Half life in male CD-1 mouse at 3 mg/kg, iv measured upto 240 mins by LC/MS/MS analysis. It is filed as ADME, organism-based. Particulars: in vivo, 4 h. The method in brief: as §1
Data set [6] in a line: Cmax in male CD-1 mouse at 10 mg/kg, po measured upto 480 mins by LC-MS/MS analysis. To be noted: in vivo, 8 h. It is filed as ADME, organism-based. The method in brief:
(§2)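 Mouse PK after single oral dose of 10 mg/kg; n = 3 animals per time point; plasma concentration–time profile used for observed and calculated PK parameters.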

Data set [7] is described as follows: Half life in male CD-1 mouse at 10 mg/kg, po measured upto 480 mins by LC-MS/MS analysis. Format: ADME, organism-based. To be noted: in vivo, 8 h. The method in brief: as §2
A short description of data set [8]: Oral bioavailability in male CD-1 mouse at 10 mg/kg measured upto 480 mins by LC-MS/MS analysis. Particulars: in vivo, 8 h. Format: ADME, organism-based. The method in brief:
as §2

Data set [9] is described as follows: Drug concentration in male CD-1 mouse plasma at 3 mg/kg, iv measured after 4 hrs by LC-MS/MS analysis. Format: ADME, organism-based. The method in brief: as §1
A short description of data set [10]: Drug concentration in male CD-1 mouse plasma at 10 mg/kg, po measured after 8 hrs by LC-MS/MS analysis. It is filed as ADME, organism-based. The gist of the method:
as §2

Data set [11] is described as follows: Drug concentration in male CD-1 mouse plasma at 10 mg/kg, po measured after 4 hrs by LC-MS/MS analysis. Format: ADME, organism-based. The method in brief:
as §2

As for `Cn1ccc2ccc(Nc3cc(-c4ccccc4)nc(C4CCNCC4)n3)cc21`, the t1/2 in [1] is above 2 h.
One may read the half-life as how long it takes for the measured level to halve. As to `Cn1ccc2cc(-c3nc(Nc4cccc(C(F)(F)F)c4)nc(C4CCNCC4)n3)ccc21`, the half-life at 2 µM in [1] is above 2 h. Further, the half-life at […] in [2] was above 1 h.
Regarding `c1ccc(-c2cc(Nc3ccc4cc[nH]c4c3)nc(C3CCNCC3)n2)cc1`, the t1/2 in data set [1] is above 2 h.
For the compound `COc1ccc(Nc2nc(-c3ccccc3)cc(C3CCNCC3)n2)cn1`, the t1/2 in [1] is above 2 h.
Same read-out and setting: under `FC(F)(F)c1cccc(Nc2nc(C3=CCNCC3)nc(-c3ccsc3)n2)c1` stands above 2 h.
On the same count and under the same terms, under `FC(F)Oc1cc(Nc2nc(-c3ccccc3)cc(C3CCNCC3)n2)ccn1` stands above 2 h; under `FC(F)(F)Oc1cccc(Nc2nc(-c3ccccc3)cc(C3CCNCC3)n2)c1`, above 2 h.
Consider `FC(F)(F)c1cccc(Nc2nc(-c3ccc4[nH]ncc4c3)nc(C3CCNCC3)n2)c1`, for which the half-life at 2 µM in data set [1] is above 2 h. For the same compound, the half-life at […] in [2] is above 1 h.
In the same order, the values of `FC(F)(F)c1cccc(Nc2nc(-c3coc4ccccc34)nc(C3CCNCC3)n2)c1` are above 2 h and above 1 h.
Regarding `COc1cc(Nc2nc(-c3ccccc3)cc(C3CCNCC3)n2)ccn1`, the t1/2 in data set [1] was above 2 h.
On the same count and under the same terms, to `FC(F)(F)c1cccc(Nc2nc(-c3ccc[nH]3)nc(C3CCNCC3)n2)c1` belongs above 2 h.
By Cmax is commonly meant the highest concentration seen after dosing. Usually Tmax stands for the time from dosing to the highest level. Turning to `COc1ccc(Nc2nc(-c3ccccc3)cc(C3CCNCC3)n2)cc1OC`, the half-life at 2 µM in data set [1] was above 2 h. Also, the Cmax was 320 ng/mL in data set [3] and 140 ng/mL in data set [6]. Moreover, the time to peak (Tmax) in [4] was 5 min. Besides, the t1/2 in data set [5] was determined as 4.28 h; in data set [7], 2.8 h. The same compound returned a F in data set [8] of 22%. This compound also displayed a concentration at 4 h in data set [9] of 74 ng/mL. The compound also registered a concentration at 8 h in data set [10] of 7 ng/mL.
As to `COC(=O)c1cc(Nc2nc(-c3ccccc3)cc(C3CCNCC3)n2)ccc1OC`, in [1], the t1/2 came to 1.48 h.
Regarding `FC(F)(F)c1cccc(Nc2nc(-c3ccccc3)cc(C3CCNCC3)n2)c1`, the t1/2 in data set [1] was above 2 h.
Take `FC(F)(F)c1cccc(Nc2nc(-c3cccc4cnccc34)nc(C3CCNCC3)n2)c1`: the half-life at 2 µM in [1] is above 2 h. For the same compound, the half-life at […] in data set [2] is above 1 h.
With `FC(F)(F)c1cc(Nc2nc(-c3ccccc3)cc(C3CCNCC3)n2)ccn1`, the t1/2 in data set [1] was above 2 h; in data set [5], 1.92 h; in data set [7], 1.52 h. The Cmax came to 643 ng/mL in [3] and 99 ng/mL in data set [6]. In addition, in [4], the Tmax came to 5 min. In addition, in data set [8], the F amounted to 8%. Also, the concentration at 4 h in [9] worked out at 84 ng/mL; in data set [11] it was 40 ng/mL.
As to `CN(C)c1cccc(Nc2nc(-c3ccccc3)cc(C3CCNCC3)n2)c1`, the t1/2 in data set [1] came to 1 h.
Same read-out and setting: under `CN(C)c1cccc(Nc2cc(-c3ccccc3)nc(C3=CCNCC3)n2)c1` stands above 2 h.
